According to PMC5885750 (Bioorganic & medicinal chemistry letters, 2018):

What was measured:
[1] = biological target: T1, Heptosyltransferase I (HepI) (Escherichia coli, UniProt P24173); test: Kinetic characterization of inhibition mechanism; type: biochemical
In short: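 Rates at rising inhibitor levels fitted to a mixed (noncompetitive) equation with Ks, Ki and α. α marks preference for free enzyme (>1), ternary complex (<1) or neither (=1). It is judged from whether Km rises, falls or stays unchanged as inhibitor increases. ODLA acceptor was varied in the ODLA series.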

[2] = biological target: T1, Heptosyltransferase I (HepI); test: Inhibition of HepI catalysis with substrates ODLA and ADP-Heptose; type: biochemical

T1 sequence (P24173 whole entry): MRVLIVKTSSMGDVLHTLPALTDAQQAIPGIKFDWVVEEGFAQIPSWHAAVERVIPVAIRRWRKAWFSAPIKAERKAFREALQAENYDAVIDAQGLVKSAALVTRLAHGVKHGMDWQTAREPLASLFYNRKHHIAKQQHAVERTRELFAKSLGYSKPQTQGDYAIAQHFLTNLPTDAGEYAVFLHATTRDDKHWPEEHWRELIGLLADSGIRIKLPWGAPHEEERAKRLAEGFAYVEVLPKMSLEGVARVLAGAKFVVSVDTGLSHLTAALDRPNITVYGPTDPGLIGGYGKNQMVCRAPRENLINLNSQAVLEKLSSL

| Structure (SMILES) | kcat ADP-Heptose ([1]; [Inhibitor] 10 μM) [s⁻¹] | kcat ODLA ([1]; [Inhibitor] 10 μM) [s⁻¹] | kcat ADP-Heptose ([1]; [Inhibitor] 100 μM) [s⁻¹] | kcat ODLA ([1]; [Inhibitor] 100 μM) [s⁻¹] | kcat ADP-Heptose ([1]; [Inhibitor] 1000 μM) [s⁻¹] | kcat ODLA ([1]; [Inhibitor] 1000 μM) [s⁻¹] | type of inhibition against ODLA ([1]; acceptor substrate ODLA varied) | α (preference for free enzyme or ES complex) ([1]; against ADP-Heptose, α<1 = prefers ES complex) | type of inhibition against ADP-Heptose ([1]; donor substrate ADP-Heptose varied) | inhibition of HepI activity (in words) [2] |
| --- | --- | --- | --- | --- | --- | --- | --- | --- | --- | --- |
| CCCC/C=C/CO[C@@H]1O[C@H](CO)[C@@H](O)[C@H](O)[C@H]1O [Compound 7, hexene-β-D-glucopyranoside] | 2.8 ± 0.3 | 1.4 ± 0.03 | 1.6 ± 0.1 | 1.3 ± 0.004 | 0.76 ± 0.08 | 0.9 ± 0.2 | uncompetitive inhibition | < 1 | noncompetitive (mixed-competitive) inhibition | – |
| CCCCCCCCO[C@@H]1O[C@H](CO)[C@@H](O)[C@H](O)[C@H]1O [n-Octyl-β-D-glucopyranoside] | – | – | – | – | – | – | – | – | – | small degree of inhibition |
